Test results as given in ChEMBL document CHEMBL3286184, “Antiplasmodial activity of synthetic ellipticine derivatives and an isolated analog” (Bioorg Med Chem Lett, 2014).
Counter-ions that a name gives are not always drawn. Activity calls are given as the source filed them. The calls are words filed in the database; no cut-off is given here.

Assays:
Plasmodium falciparum [1] = experiment: Antiplasmodial activity against Plasmodium falciparum; assay type: functional, organism-based
In short: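 P. falciparum (K1 and 3D7) kept in continuous Trager–Jensen culture and tested at 1–2% initial parasitemia and 3% hematocrit. DMSO stocks (5 mg/mL) were diluted in complete medium across a 100–0.006 range and tested in triplicate for 48 h at 37°C. Growth was read by optical microscopy as IGP% = 100[1 − (parasitemia with sample / untreated control parasitemia)].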

Plasmodium falciparum [2] = experiment: Antiplasmodial activity against multi-drug resistant Plasmodium falciparum K1 in human erythrocytes assessed as growth inhibition after 48 hrs by optical microscopy; assay type: functional, organism-based; conditions: K1, 48 h
In short: (§1)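 Parasites were kept in continuous culture by the Trager and Jensen method. The microtest used 1–2% initial parasitemia and 3% hematocrit. Samples came from 5 mg/mL DMSO stocks, serially diluted in complete medium and added to parasitized red cells in triplicate. Plates were incubated 48 h at 37°C and read by optical microscopy. Growth inhibition % = 100[1 − (parasitemia with sample/parasitemia of untreated controls)].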

MRC5 = experiment: Cytotoxicity against human MRC5 cells after 48 hrs by Alamar blue assay; assay type: cell-based; conditions: MRC5, 48 h
In short: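 MRC-5 fetal lung fibroblasts were grown in DMEM with 10% FBS, 2 mM glutamine and penicillin/streptomycin at 37°C under 5% CO2, seeded at 10^4 cells/well, and dosed with DMSO-dissolved compounds after 24 h for 48 h. Negative controls had 0.1% DMSO. Alamar Blue was added 2 h before the end, with fluorescence read at 530–560 nm excitation and 590 nm emission.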

Plasmodium falciparum [3] = experiment: Antiplasmodial activity against drug susceptible Plasmodium falciparum 3D7 NF54 isolate in human erythrocytes assessed as growth inhibition after 48 hrs by optical microscopy; assay type: functional, organism-based; conditions: 3D7 NF54, 48 h; in short: as §1
[4] = Selectivity index, ratio of IC50 for mouse macrophages to IC50 for Plasmodium falciparum
[5] = Cytotoxicity against mouse macrophages after 18 hrs by MTT assay; assay type: cell-based; conditions: Macrophage
Plasmodium berghei [6] = experiment: Antimalarial activity against Plasmodium berghei infected in mouse assessed as mouse mean survival time at 50 mg/kg, po; assay type: functional
Plasmodium berghei [7] = experiment: Antimalarial activity against Plasmodium berghei infected in mouse assessed as suppression of parasitemia at 10 mg/kg, po by Peters 4 day suppressive test; assay type: functional; conditions: 96 h
Plasmodium berghei [8] = experiment: Antimalarial activity against Plasmodium berghei infected in mouse assessed as suppression of parasitemia at 50 mg/kg, po after 5 to 7 days; assay type: functional
Plasmodium berghei [9] = experiment: Antimalarial activity against Plasmodium berghei infected in mouse assessed as suppression of parasitemia at 10 mg/kg, po after 5 to 7 days; assay type: functional
Plasmodium berghei [10] = experiment: Antimalarial activity against Plasmodium berghei infected in mouse assessed as total elimination of parasitemia at 50 mg/kg, po after 5 to 7 days; assay type: functional, organism-based; design: dose 50 mg/kg

Q: Which IC50 (Plasmodium falciparum [1]; Plasmodium falciparum) does the source give for COc1ccc2[nH]c3c(C)c4ccncc4c(C)c3c2c1 here?
A: 1150 nM

Q: With Cc1c2ccncc2c(C)c2c1[nH]c1ccc([N+](=O)[O-])cc12 as the molecule, how does the IC50 (Plasmodium falciparum [2]) read?
A: 550 nM

Q: Which IC50 (Plasmodium falciparum [1]; Plasmodium falciparum) does the source give for Cc1c2c(c(C)c3c1[nH]c1ccccc13)C=NCC2 here?
A: 1010 nM

Q: With Cc1c2ccncc2c(C)c2c1[nH]c1ccccc12 [listing 1 of 2 here] as the molecule, how does the IC50 (Plasmodium falciparum [1]) read?
A: 600 nM

Q: Which IC50 (MRC5) does the source give for Cc1c2c(c(C)c3c1[nH]c1ccccc13)CN(C)CC2 here?
A: > 50 µg/mL

Q: What about the IC50 (Plasmodium falciparum [3]) of the same molecule?
A: 13000 nM

Q: What about the IC50 (Plasmodium falciparum [2]) of the same molecule?
A: 4200 nM

Q: With Cc1c2ccncc2c(C)c2c1[nH]c1c([N+](=O)[O-])cccc12 as the molecule, how does the IC50 (MRC5) read?
A: > 50 µg/mL

Q: And the IC50 (Plasmodium falciparum [3])?
A: 17000 nM

Q: What about the IC50 (Plasmodium falciparum [2]) of the same molecule?
A: 13000 nM

Q: For Cc1c2ccncc2c(C)c2c1[nH]c1ccccc12 [ELLIPTECINE], which IC50 (Plasmodium falciparum [1]; Plasmodium falciparum) is on record?
A: 1130 nM

Q: And the IC50 (Plasmodium falciparum [3])?
A: 350 nM

Q: And the “Ratio IC50” value [4]?
A: >290

Q: And the IC50 [5]?
A: > 140000 nM

Q: And the MST (Plasmodium berghei [6])?
A: >40 days

Q: And the inhibition in vivo at 10 mg/kg (Plasmodium berghei [7])?
A: 70%

Q: And the IC50 (Plasmodium falciparum [2])?
A: 810 nM

Q: With Cc1nccc2c(C)c3[nH]c4ccccc4c3cc12 as the molecule, how does the inhibition in vivo at 50 mg/kg (Plasmodium berghei [8]) read?
A: 90%

Q: What about the inhibition in vivo at 10 mg/kg (Plasmodium berghei [9]) of the same molecule?
A: 48%

Q: And the IC50 (Plasmodium falciparum [3])?
A: 1200 nM

Q: And the “Ratio IC50” value [4]?
A: >290

Q: What about the IC50 [5] of the same molecule?
A: > 140000 nM

Q: For Cc1c2ccncc2c(C)c2c1[nH]c1ccc(O)cc12, which IC50 (Plasmodium falciparum [1]; Plasmodium falciparum) is on record?
A: 300 nM

Q: With C=C[C@H]1CN2CC[C@H]1C[C@H]2[C@H](O)c1ccnc2ccc(OC)cc12 [QUININE SULFATE] as the molecule, how does the IC50 (Plasmodium falciparum [3]) read?
A: 150 nM

Q: What about the IC50 [5] of the same molecule?
A: > 140000 nM

Q: What about the IC50 (Plasmodium falciparum [2]) of the same molecule?
A: 120 nM

Q: For CCN(CC)CCCC(C)Nc1ccnc2cc(Cl)ccc12 (stereo not drawn) [CHLOROQUINE PHOSPHATE], which IC50 [5] is on record?
A: > 140000 nM

Q: With Cc1c2ccncc2c(C)c2c1[nH]c1ccccc12 [listing 2 of 2 here] as the molecule, how does the inhibition (Plasmodium berghei [10]) read?
A: Active
